Measurements as given in publication PMC10209341 (Heliyon, 2023).
Read-outs that look alike come from different tables or passages of the source.

Columns and labels:
Sub-acute toxicity study = assay type: in vivo, C57BL/6 mice; conditions: for body weight / deaths during the study: 25 days; for deaths during the study: female C57BL/6 mice
Outline: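 Female C57BL/6 mice dosed orally for 25 days with vehicle, test compound 100 mg/kg or reference drug 40 mg/kg. Body weight and survival followed. Livers imaged and H&E stained. Plasma BUN, CREA, GLB, UREAL, ALP, AST and ALT measured (n = 3).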

HCT116 xenograft [1] = test: HCT116 xenograft, medium-term tumor model; assay type: in vivo, Balb/c nude mice; conditions: for tumor inhibitory rate: medium-term HCT116 model
Outline: (§1)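 Female Balb/c nude mice, 6–8 weeks old. HCT116 cells (5 × 10^6 in 100 μL PBS) injected s.c. into the right flank. All given orally once daily. Tumour volume (0.5 × a × b²) measured every three days.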

LO2 cells [2] = test: MTT assay in normal liver cells LO2; assay type: cell-based; conditions: Homo sapiens, L02, 72 h, read-out: IC50, viability of normal liver cells LO2
Hep3B2.1-7 xenograft = test: Hep3B2.1-7 hepatoma xenograft model; assay type: in vivo, Balb/c nude mice; conditions: Hep3B2.1-7 model; for growth inhibition rate: terminated day 15
Outline: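 Female Balb/c nude mice, 6–8 weeks old, carrying s.c. Hep3B2.1-7 xenografts. Tumours established as for the HCT116 initial model (~150 mm3). Tumour volume (0.5 × a × b²) measured every three days and body weight monitored. At the end, mice sacrificed under anaesthesia and major organs taken for H&E.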

[3] = test system: N-GSDME and cleaved-caspase3 in HCT116, Hep3B2.1-7 and HepG2 cells; test: Western blot of pyroptosis-related proteins; assay type: cell-based; conditions: 48 h
Outline: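 HCT116, Hep3B2.1-7 and HepG2 cells treated 48 h with graded concentrations of test compound or reference drug, then lysed in RIPA. 100 μg protein run on 10% SDS-PAGE and blotted to nitrocellulose. Probed for GSDME, N-GSDME, caspase-3 and cleaved caspase-3, with ECL detection. Bands quantified as ratio to GAPDH; three independent experiments.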

HepG2 xenograft = test: HepG2 hepatoma xenograft model; assay type: in vivo, Balb/c nude mice
Outline: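 Female Balb/c nude mice, 6–8 weeks old, carrying s.c. HepG2 xenografts. Tumours established as for the HCT116 initial model (~150 mm3). Groups: vehicle, test compound 50 mg/kg, reference drug 30 mg/kg; n = 5. Tumour volume (0.5 × a × b²) measured every three days and body weight followed. At the end of treatment, organs taken for H&E.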

[4] = test system: HCT116, HepG2 and Hep3B2.1-7 cells; test: Cellular ROS level by flow cytometry; assay type: cell-based; conditions: 48 h, DCFH-DA
Outline: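 Cells seeded at 3 × 10^4 per well in 6-well plates and grown 24 h, then exposed 48 h to graded concentrations of test compound or reference drug. Intracellular ROS stained with DCFH-DA (ROS assay kit), read by flow cytometry and quantified. DCFH-DA-stained HCT116 cells were also viewed by inverted fluorescence microscopy.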

HCT116 xenograft [5] = test: HCT116 xenograft, initial tumor model; assay type: in vivo, Balb/c nude mice
Outline: as §1

LO2 cells [6] = test: Microscopy imaging of cell morphology; assay type: cell-based; conditions: 48 h
Outline: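 LO2 cells exposed 48 h to test compound or reference drug and imaged by microscopy. Scored features were apoptotic bodies and ballooned cell membranes typical of pyroptosis.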

HCT116 cells = test: Rescue of Lenvatinib-induced pyroptosis in pretreated HCT116 cells; assay type: cell-based; conditions: then stimulated with Lenvatinib
[7] = test system: transgenic zebrafish embryos; test: Angiogenesis in flk:eGFP transgenic zebrafish; assay type: in vivo; conditions: 3 μM, 16 h
STAT3 phosphorylation = test: Western blot of VEGF-induced phosphorylation in HUVECs; assay type: cell-based; conditions: 1.0 μM
Outline: (§2)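 HUVEC lysates made in RIPA buffer and protein measured by BCA. 100 μg protein run on 10% SDS-PAGE and transferred to nitrocellulose. Membranes blocked 2 h in TBST with 5% milk, then primary antibody overnight at 4 °C and secondary 1 h at room temperature. Bands detected by ECL.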

VEGFR3 = VEGFR3 (Homo sapiens, UniProt P35916); test: Kinase inhibition assay; assay type: biochemical
Outline: (§3)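 Run by an outside contract provider as part of a panel covering VEGFR1-3, FGFR1-4 and PDGFR. Test compound was tested across a gradient of concentrations, and IC50 was calculated from the resulting concentration-response data.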

VEGFR1 = VEGFR1 (Homo sapiens, UniProt P17948); test: Kinase inhibition assay; assay type: biochemical
Outline: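 Kinase activity tested by a contract provider over a gradient of test-compound concentrations. IC50 derived by fitting the concentration–response data.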

HUVECs [8] = test: MTT assay in HUVECs; assay type: cell-based; conditions: Homo sapiens, HUVEC, 48 h
tumor tissues = test: Immunohistochemistry of xenograft tumor tissues; assay type: in vivo, Balb/c nude mice; conditions: vs controls
Outline: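 At the end of xenograft treatment, mice sacrificed under anaesthesia and tumours excised. Tumour sections stained by immunohistochemistry for Ki67 (proliferation) and CD31 (microvessels), plus TUNEL for apoptotic cells. Imaged at ×20.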

[9] = test system: HepG2, Hepa3B2.1-7 and HCT116 cells; test: MTT and crystal violet; assay type: cell-based; conditions: MTT and crystal violet staining, time- and dose-dependent
Outline: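 MTT: cells (2–5 × 10^3 per well) attached 24 h, then given graded concentrations of test compound (in DMSO): 6 days for liver cancer lines, 3 days for HCT116, and various times. MTT (5 mg/mL) added for 4 h; formazan dissolved in DMSO and absorbance read at 570 nm. Colony assay: 1.5 × 10^3 cells per well treated 10 days, fixed in 4% PFA 20 min, stained with 0.5% crystal violet 10 min, counted. Three independent experiments.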

VEGF165-induced HUVECs = test: EdU incorporation assay in HUVECs; assay type: cell-based
Outline: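 HUVECs were kept in medium with 10% FBS at 37 °C and 5% CO2, then plated at 1 × 10^4 cells/well in 96-well plates. Cells received a range of test-compound concentrations or solvent control and were stained with an EdU proliferation kit plus Hoechst 33342. Under a fluorescence microscope, the read-out was the ratio of EdU-positive to Hoechst-positive cells. Values are mean ± SD from three independent experiments.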

HUVECs [10] = test: Transwell invasion assay of HUVECs; assay type: cell-based; conditions: 1.25 μM, 24 h
Outline: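 HUVECs (4 × 10^4) in growth-factor-free ECM medium went into Matrigel-coated transwell upper chambers; the lower chamber held ECM with growth factors. Test compound (1.25 μM) or DMSO was added to the upper cells for 24 h. Non-invading cells were scraped off, and invaded cells were fixed in 4% paraformaldehyde, stained with crystal violet and photographed. Values are mean ± SD, n = 3.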

ERK phosphorylation = test: Western blot of VEGF-induced phosphorylation in HUVECs; assay type: cell-based; conditions: 0.3 μM
Outline: as §2

VEGFR2 = VEGFR2 (Homo sapiens, UniProt P35968); test: Kinase inhibition assay; assay type: biochemical
Outline: as §3

HUVECs [11] = test: HUVEC tube formation assay; assay type: cell-based; conditions: 3 μM, 6 h
Outline: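 Wells were pre-chilled, coated with Matrigel and polymerised at 37 °C for 1 h. HUVECs in ECM medium were seeded on the Matrigel at 2 × 10^4 cells/well together with test compound (3 μM). After 6 h, tube formation was observed by microscopy. Values are mean ± SD from three independent experiments.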

HUVECs [12] = test: Wound healing; assay type: cell-based; conditions: 1.25 μM, 24 h
Outline: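 HUVEC monolayers in 6-well plates were scratch-wounded, washed with PBS and treated with test compound (1.25 μM). Wounds were photographed under a microscope after 24 h. Values are mean ± SD from three independent experiments.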

VEGFR2 phosphorylation = test: Western blot of VEGF-induced phosphorylation in HUVECs; assay type: cell-based; conditions: 3.3 μM
Outline: as §2

Sequence of VEGFR1 (P17948 27-1338): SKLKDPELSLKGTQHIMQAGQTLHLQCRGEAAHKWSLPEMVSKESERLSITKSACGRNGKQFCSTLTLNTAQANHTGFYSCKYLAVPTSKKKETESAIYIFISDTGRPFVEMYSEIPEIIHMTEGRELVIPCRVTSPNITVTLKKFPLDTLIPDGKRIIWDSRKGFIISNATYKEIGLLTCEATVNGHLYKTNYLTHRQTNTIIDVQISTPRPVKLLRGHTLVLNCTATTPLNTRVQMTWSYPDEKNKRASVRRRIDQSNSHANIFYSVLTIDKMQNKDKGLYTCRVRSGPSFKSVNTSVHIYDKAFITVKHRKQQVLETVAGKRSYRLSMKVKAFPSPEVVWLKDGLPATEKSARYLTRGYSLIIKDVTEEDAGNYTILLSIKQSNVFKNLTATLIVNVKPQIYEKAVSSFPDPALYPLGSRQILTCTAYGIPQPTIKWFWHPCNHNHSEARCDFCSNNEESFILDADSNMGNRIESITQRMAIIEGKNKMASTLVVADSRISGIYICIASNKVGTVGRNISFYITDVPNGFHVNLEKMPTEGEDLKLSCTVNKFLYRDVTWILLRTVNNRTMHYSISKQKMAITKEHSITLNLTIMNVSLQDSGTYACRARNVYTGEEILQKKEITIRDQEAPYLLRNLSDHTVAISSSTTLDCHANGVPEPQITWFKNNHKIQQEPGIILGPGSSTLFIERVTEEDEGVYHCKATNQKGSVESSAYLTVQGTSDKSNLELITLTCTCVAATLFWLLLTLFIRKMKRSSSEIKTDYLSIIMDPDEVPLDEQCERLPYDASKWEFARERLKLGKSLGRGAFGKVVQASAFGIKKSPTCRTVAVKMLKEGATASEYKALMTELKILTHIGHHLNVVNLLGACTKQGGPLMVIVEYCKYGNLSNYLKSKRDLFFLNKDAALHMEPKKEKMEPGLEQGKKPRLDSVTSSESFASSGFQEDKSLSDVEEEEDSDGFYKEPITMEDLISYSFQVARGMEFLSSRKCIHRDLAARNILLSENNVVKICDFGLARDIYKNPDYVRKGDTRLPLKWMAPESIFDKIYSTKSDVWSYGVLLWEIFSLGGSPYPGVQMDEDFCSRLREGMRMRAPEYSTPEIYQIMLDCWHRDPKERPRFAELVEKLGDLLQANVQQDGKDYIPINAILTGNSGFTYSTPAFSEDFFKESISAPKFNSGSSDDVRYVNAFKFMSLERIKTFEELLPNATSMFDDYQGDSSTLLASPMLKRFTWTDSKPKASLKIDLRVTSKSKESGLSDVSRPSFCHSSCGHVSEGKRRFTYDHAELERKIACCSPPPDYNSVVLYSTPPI
Sequence of VEGFR3 (P35916 25-1363): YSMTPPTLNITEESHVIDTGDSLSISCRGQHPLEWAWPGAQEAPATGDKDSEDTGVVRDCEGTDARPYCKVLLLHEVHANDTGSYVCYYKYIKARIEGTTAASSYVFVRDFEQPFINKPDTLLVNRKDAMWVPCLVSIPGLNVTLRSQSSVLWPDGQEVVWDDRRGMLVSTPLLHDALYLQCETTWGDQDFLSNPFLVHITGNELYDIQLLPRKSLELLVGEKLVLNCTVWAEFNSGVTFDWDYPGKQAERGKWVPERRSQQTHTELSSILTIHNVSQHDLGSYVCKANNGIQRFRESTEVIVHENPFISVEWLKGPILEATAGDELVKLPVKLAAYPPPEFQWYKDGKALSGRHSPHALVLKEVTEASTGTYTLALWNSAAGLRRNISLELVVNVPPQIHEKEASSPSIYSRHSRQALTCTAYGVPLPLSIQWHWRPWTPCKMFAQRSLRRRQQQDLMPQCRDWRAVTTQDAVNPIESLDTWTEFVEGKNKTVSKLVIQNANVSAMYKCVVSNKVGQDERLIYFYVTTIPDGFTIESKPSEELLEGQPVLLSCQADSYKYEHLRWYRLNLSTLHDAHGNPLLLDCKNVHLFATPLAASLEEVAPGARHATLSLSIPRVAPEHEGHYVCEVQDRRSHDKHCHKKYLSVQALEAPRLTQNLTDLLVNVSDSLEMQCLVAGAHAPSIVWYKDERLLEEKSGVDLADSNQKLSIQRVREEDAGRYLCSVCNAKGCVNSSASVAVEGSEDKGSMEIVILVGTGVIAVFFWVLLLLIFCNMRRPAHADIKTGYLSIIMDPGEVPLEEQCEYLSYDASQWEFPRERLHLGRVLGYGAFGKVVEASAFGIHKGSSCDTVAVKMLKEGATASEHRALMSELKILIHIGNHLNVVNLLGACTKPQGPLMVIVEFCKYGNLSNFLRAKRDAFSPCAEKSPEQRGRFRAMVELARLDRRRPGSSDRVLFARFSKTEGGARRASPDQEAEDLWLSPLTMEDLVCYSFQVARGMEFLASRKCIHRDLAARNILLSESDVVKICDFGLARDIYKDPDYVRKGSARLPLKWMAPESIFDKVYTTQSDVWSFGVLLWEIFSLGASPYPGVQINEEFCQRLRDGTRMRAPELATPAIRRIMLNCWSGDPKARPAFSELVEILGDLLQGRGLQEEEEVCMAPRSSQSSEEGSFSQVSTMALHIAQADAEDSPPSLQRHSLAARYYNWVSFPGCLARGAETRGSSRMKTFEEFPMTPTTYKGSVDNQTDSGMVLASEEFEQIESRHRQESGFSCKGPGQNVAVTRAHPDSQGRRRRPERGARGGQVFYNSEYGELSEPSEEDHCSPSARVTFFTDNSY
Sequence of VEGFR2 (P35968 20-1356): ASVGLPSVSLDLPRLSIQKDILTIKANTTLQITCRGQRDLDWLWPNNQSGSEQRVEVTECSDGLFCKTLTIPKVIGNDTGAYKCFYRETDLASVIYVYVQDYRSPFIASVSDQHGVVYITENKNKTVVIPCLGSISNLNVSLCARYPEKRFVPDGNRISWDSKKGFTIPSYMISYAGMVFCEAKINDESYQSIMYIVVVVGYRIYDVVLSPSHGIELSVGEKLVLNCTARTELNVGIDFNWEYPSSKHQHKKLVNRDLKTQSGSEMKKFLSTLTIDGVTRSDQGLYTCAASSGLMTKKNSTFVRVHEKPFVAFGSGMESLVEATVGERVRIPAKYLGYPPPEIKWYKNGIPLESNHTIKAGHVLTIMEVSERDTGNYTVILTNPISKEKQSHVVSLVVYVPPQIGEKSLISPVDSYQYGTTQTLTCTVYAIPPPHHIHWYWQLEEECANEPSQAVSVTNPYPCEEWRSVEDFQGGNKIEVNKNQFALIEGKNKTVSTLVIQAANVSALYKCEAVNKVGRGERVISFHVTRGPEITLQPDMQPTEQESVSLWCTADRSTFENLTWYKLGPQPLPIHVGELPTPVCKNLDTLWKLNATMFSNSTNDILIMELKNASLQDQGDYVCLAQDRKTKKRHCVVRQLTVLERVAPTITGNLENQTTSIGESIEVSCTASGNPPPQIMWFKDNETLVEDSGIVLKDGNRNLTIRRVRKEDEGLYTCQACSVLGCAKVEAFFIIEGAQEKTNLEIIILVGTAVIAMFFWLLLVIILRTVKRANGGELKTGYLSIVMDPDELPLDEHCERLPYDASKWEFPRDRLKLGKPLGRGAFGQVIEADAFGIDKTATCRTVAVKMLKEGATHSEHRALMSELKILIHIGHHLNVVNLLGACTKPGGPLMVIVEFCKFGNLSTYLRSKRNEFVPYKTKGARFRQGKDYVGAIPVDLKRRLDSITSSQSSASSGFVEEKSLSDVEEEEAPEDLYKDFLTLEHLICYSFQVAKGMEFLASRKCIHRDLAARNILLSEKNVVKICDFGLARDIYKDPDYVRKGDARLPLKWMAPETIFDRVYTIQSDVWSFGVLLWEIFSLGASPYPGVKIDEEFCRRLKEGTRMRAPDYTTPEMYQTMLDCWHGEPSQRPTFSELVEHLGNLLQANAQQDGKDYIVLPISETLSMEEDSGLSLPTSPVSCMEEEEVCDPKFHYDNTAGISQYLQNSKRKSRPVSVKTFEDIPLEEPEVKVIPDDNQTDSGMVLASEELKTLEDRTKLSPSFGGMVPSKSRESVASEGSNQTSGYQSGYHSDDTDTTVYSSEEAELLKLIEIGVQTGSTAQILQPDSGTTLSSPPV

COc1cc2nccc(Oc3ccc(NC(=O)NC4CC4)c(Cl)c3)c2cc1C(N)=O [Lenvatinib, reference compound]
levels of ALP (Sub-acute toxicity study; 40 mg/kg oral): notably increased | levels of AST and ALT (Sub-acute toxicity study; 40 mg/kg oral): decreased | liver images and H&E (Sub-acute toxicity study; 40 mg/kg oral): focal necrosis and significant inflammatory cell infiltration | body weight (Sub-acute toxicity study; 40 mg/kg oral): obvious body weight loss | deaths during the study (Sub-acute toxicity study; 40 mg/kg oral): 5/5 | body weight (HCT116 xenograft [1]; medium-term (metaphase) HCT116 model, 5 mg/kg): lower body weights than ZLF-095-treated group | tumor inhibitory rate (HCT116 xenograft [1]; 5 mg/kg oral once daily): 66.5% | IC50 (LO2 cells [2]): 14000 nM | body weight (Hep3B2.1-7 xenograft; 30 mg/kg, day 15): sustained weight loss | growth inhibition rate (Hep3B2.1-7 xenograft; 30 mg/kg): 78.1% | cleaved-caspase3 / caspase3 activation [3]: obviously up‐regulated | expression of N-GSDME [3]: obviously up‐regulated | body weight / lethality (HepG2 xenograft; 30 mg/kg, after 16 days): marked loss of body weight led to death in mice | intracellular ROS levels [4]: significantly increased | body weight (HCT116 xenograft [5]; 5 mg/kg): lower body weights than ZLF-095-treated group | tumor inhibitory rate (HCT116 xenograft [5]; 5 mg/kg oral once daily): 76.8% | cell morphology (pyroptosis) (LO2 cells [6]): large bubbles bulging from the cell membrane

CC(=O)N[C@@H](CS)C(=O)O [NAC]
effect on Lenvatinib-induced cell swelling / pyroptosis (HCT116 cells): rescue Lenvatinib-induced pyroptosis

COC(=O)CC[C@H](NC(=O)[C@H](CC(=O)OC)NC(=O)OCc1ccccc1)C(=O)N[C@H](C(=O)N[C@@H](CC(=O)OC)C(=O)CF)C(C)C [Z-DEVD-FMK]
effect on Lenvatinib-induced cell swelling / pyroptosis (HCT116 cells): abolished

COCCOCCOc1cc2nccc(Oc3ccc(NC(=O)NC4CC4)c(Cl)c3)c2cc1C(N)=O [ZLF-095, 4-(3-chloro-4-(3-cyclopropylureido)phenoxy)-7-(2-(2-methoxyethoxy)ethoxy)qui noline-6-carboxamide]
formation of intersegmental vessels (ISV) [7]: significantly suppressed the formation of intersegmental vessels (ISV), similar to Lenvatinib | liver images and H&E (Sub-acute toxicity study; 100 mg/kg oral): no visible abnormalities in the liver | serum levels of BUN, CREA, GLB, UREAL, ALP, AST and ALT (Sub-acute toxicity study; 100 mg/kg oral): No aberrant serum levels | deaths during the study (Sub-acute toxicity study; 100 mg/kg oral): none | body weight (Sub-acute toxicity study; 100 mg/kg oral, vs vehicle): no significant changes in body weight | tumor inhibitory rate (HCT116 xenograft [1]; 5 mg/kg oral once daily): 60.7% | tumor inhibitory rate (HCT116 xenograft [1]; 15 mg/kg oral once daily): 72.5% | STAT3 phosphorylation (STAT3 phosphorylation): significantly inhibited | IC50 (VEGFR3): 0.7 nM | IC50 (VEGFR1): 2 nM | IC50 (HUVECs [8]; read-out: IC50, viability of VEGF165-induced HUVECs): 1770 nM | IC50 (HUVECs [8]; read-out: IC50, viability of untreated HUVECs): 10100 nM | growth inhibition rate (Hep3B2.1-7 xenograft; 30 mg/kg): 66.6% | growth inhibition rate (Hep3B2.1-7 xenograft; 80 mg/kg): 81.5% | gross abnormalities (Hep3B2.1-7 xenograft; dose levels up to 80 mg/kg): no gross abnormalities were observed | expression of Ki67 in tumor tissues (tumor tissues; immunohistochemistry): significantly decreased | micro-vessel density of tumors (CD31) (tumor tissues): markedly decreased | number of apoptotic cells in tumor tissues (TUNEL) (tumor tissues): increased | cleaved-caspase3 / caspase3 activation [3]: increased caspase3 activation | expression of N-GSDME [3]: had no effect | proliferation of HepG2, Hepa3B2.1-7 and HCT116 cells [9]: significantly inhibited | body weight (HepG2 xenograft; 50 mg/kg, 25 days): no influence on the weight | suppression of cancer growth (HepG2 xenograft; 50 mg/kg, 25 days): 75.2% | cell proliferation (EdU) (VEGF165-induced HUVECs): reduced cell proliferation in VEGF165-induced HUVECs in a dose-dependent manner | invasion of HUVECs (transwell) (HUVECs [10]): significantly inhibited the invasion of HUVECs, similar to Lenvatinib | ERK phosphorylation (ERK phosphorylation): significantly inhibited | tumor inhibitory rate (HCT116 xenograft [5]; 5 mg/kg oral once daily): 72.7% | tumor inhibitory rate (HCT116 xenograft [5]; 15 mg/kg oral once daily): 83.9% | IC50 (VEGFR2): 5 nM | capillary tube formation of HUVECs (HUVECs [11]): inhibited capillary tube formation of HUVECs | cell morphology (pyroptosis) (LO2 cells [6]): no such change was seen | migration of HUVECs (wound healing) (HUVECs [12]): inhibited the migration of HUVECs slightly better than Lenvatinib | phosphorylation of VEGFR2 induced by 50 ng/mL VEGF-165 (VEGFR2 phosphorylation): obviously suppressed
